Test results from ChEMBL document CHEMBL5058577, “EUbOPEN Chemogenomics Library 2 (Multiplex)” (2022).

System: U2OS
Test: Multiplex assay against U2OS
Type: toxicity, cell-based
Settings: human
In short: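 Compound was added to live cells that had been stained at seeding with Hoechst33342, BioTracker Green Microtubule Cytoskeleton Dye, MitoTracker Red and Annexin V Alexa Fluor 680, and imaging followed on a CQ1 microscope at 37°C and 5% CO2. CellPathfinder machine-learning gating divided cells into Hoechst high-intensity objects or normal cells, normal cells into healthy, pyknosed or fragmented nuclei, and pyknosed cells into mitotic or apoptotic. Tubulin, mitochondrial-mass and membrane-permeability phenotypes are per cents of healthy-nucleus cells.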

[1] = 12 h, 1 µM, compound concentration 1 uM, replicate 1
[2] = 12 h, 1 µM, compound concentration 1 uM, replicate 2
[3] = 12 h, 10 µM, compound concentration 10 uM, replicate 1
[4] = 12 h, 10 µM, compound concentration 10 uM, replicate 2
[5] = 24 h, 1 µM, compound concentration 1 uM, replicate 1
[6] = 24 h, 1 µM, compound concentration 1 uM, replicate 2
[7] = 24 h, 10 µM, compound concentration 10 uM, replicate 1
[8] = 24 h, 10 µM, compound concentration 10 uM, replicate 2
[9] = 48 h, 1 µM, compound concentration 1 uM, replicate 1
[10] = 48 h, 1 µM, compound concentration 1 uM, replicate 2
[11] = 48 h, 10 µM, compound concentration 10 uM, replicate 1
[12] = 48 h, 10 µM, compound concentration 10 uM, replicate 2

CSc1ccccc1N1CCN(CCCCCC(=O)NC2CCCc3ccccc32)CC1.Cl (configuration not stated)
Population Apoptotic (%) [1]: 62%
Population Fragmented Nuclei (%) [1]: 22%
Population Healthy Nuclei (%) [1]: 61%
Population Hoechst High Intensity Objects (%) [1]: 9%
Population Membrane Permeable-Phenotype (%) [1]: 73%
Population Mitochondria Different-Phenotype (%) [1]: 71%
Population Mitotic Cells (%) [1]: 37%
Population Normal (%) [1]: 90%
Population Pyknosed Nuclei (%) [1]: 15%
Population Tubulin-Different-Phenotype (%) [1]: 88%
Total Cell Count [1]: 222
Population Apoptotic (%) [2]: 36%
Population Fragmented Nuclei (%) [2]: 24%
Population Healthy Nuclei (%) [2]: 63%
Population Hoechst High Intensity Objects (%) [2]: 3%
Population Membrane Permeable-Phenotype (%) [2]: 51%
Population Mitochondria Different-Phenotype (%) [2]: 85%
Population Mitotic Cells (%) [2]: 63%
Population Normal (%) [2]: 96%
Population Pyknosed Nuclei (%) [2]: 11%
Population Tubulin-Different-Phenotype (%) [2]: 72%
Total Cell Count [2]: 101
Population Apoptotic (%) [3]: 70%
Population Fragmented Nuclei (%) [3]: 41%
Population Healthy Nuclei (%) [3]: 39%
Population Hoechst High Intensity Objects (%) [3]: 8%
Population Membrane Permeable-Phenotype (%) [3]: 67%
Population Mitochondria Different-Phenotype (%) [3]: 90%
Population Mitotic Cells (%) [3]: 29%
Population Normal (%) [3]: 91%
Population Pyknosed Nuclei (%) [3]: 18%
Population Tubulin-Different-Phenotype (%) [3]: 96%
Total Cell Count [3]: 221
Population Apoptotic (%) [4]: 84%
Population Fragmented Nuclei (%) [4]: 23%
Population Healthy Nuclei (%) [4]: 55%
Population Hoechst High Intensity Objects (%) [4]: 4%
Population Membrane Permeable-Phenotype (%) [4]: 60%
Population Mitochondria Different-Phenotype (%) [4]: 92%
Population Mitotic Cells (%) [4]: 16%
Population Normal (%) [4]: 95%
Population Pyknosed Nuclei (%) [4]: 21%
Population Tubulin-Different-Phenotype (%) [4]: 98%
Total Cell Count [4]: 125
Population Apoptotic (%) [5]: 54%
Population Fragmented Nuclei (%) [5]: 22%
Population Healthy Nuclei (%) [5]: 60%
Population Hoechst High Intensity Objects (%) [5]: 6%
Population Membrane Permeable-Phenotype (%) [5]: 63%
Population Mitochondria Different-Phenotype (%) [5]: 63%
Population Mitotic Cells (%) [5]: 45%
Population Normal (%) [5]: 94%
Population Pyknosed Nuclei (%) [5]: 17%
Population Tubulin-Different-Phenotype (%) [5]: 75%
Total Cell Count [5]: 250
Population Apoptotic (%) [6]: 58%
Population Fragmented Nuclei (%) [6]: 25%
Population Healthy Nuclei (%) [6]: 58%
Population Hoechst High Intensity Objects (%) [6]: 2%
Population Membrane Permeable-Phenotype (%) [6]: 46%
Population Mitochondria Different-Phenotype (%) [6]: 74%
Population Mitotic Cells (%) [6]: 41%
Population Normal (%) [6]: 97%
Population Pyknosed Nuclei (%) [6]: 15%
Population Tubulin-Different-Phenotype (%) [6]: 63%
Total Cell Count [6]: 111
Population Apoptotic (%) [7]: 89%
Population Fragmented Nuclei (%) [7]: 44%
Population Healthy Nuclei (%) [7]: 28%
Population Hoechst High Intensity Objects (%) [7]: 6%
Population Membrane Permeable-Phenotype (%) [7]: 79%
Population Mitochondria Different-Phenotype (%) [7]: 81%
Population Mitotic Cells (%) [7]: 10%
Population Normal (%) [7]: 93%
Population Pyknosed Nuclei (%) [7]: 26%
Population Tubulin-Different-Phenotype (%) [7]: 91%
Total Cell Count [7]: 219
Population Apoptotic (%) [8]: 94%
Population Fragmented Nuclei (%) [8]: 19%
Population Healthy Nuclei (%) [8]: 44%
Population Hoechst High Intensity Objects (%) [8]: 10%
Population Membrane Permeable-Phenotype (%) [8]: 90%
Population Mitochondria Different-Phenotype (%) [8]: 56%
Population Mitotic Cells (%) [8]: 5%
Population Normal (%) [8]: 89%
Population Pyknosed Nuclei (%) [8]: 37%
Population Tubulin-Different-Phenotype (%) [8]: 97%
Total Cell Count [8]: 112
Population Apoptotic (%) [9]: 64%
Population Fragmented Nuclei (%) [9]: 25%
Population Healthy Nuclei (%) [9]: 53%
Population Hoechst High Intensity Objects (%) [9]: 8%
Population Membrane Permeable-Phenotype (%) [9]: 42%
Population Mitochondria Different-Phenotype (%) [9]: 56%
Population Mitotic Cells (%) [9]: 35%
Population Normal (%) [9]: 91%
Population Pyknosed Nuclei (%) [9]: 21%
Population Tubulin-Different-Phenotype (%) [9]: 50%
Total Cell Count [9]: 272
Population Apoptotic (%) [10]: 95%
Population Fragmented Nuclei (%) [10]: 28%
Population Healthy Nuclei (%) [10]: 52%
Population Hoechst High Intensity Objects (%) [10]: 5%
Population Membrane Permeable-Phenotype (%) [10]: 41%
Population Mitochondria Different-Phenotype (%) [10]: 63%
Population Mitotic Cells (%) [10]: 4%
Population Normal (%) [10]: 94%
Population Pyknosed Nuclei (%) [10]: 18%
Population Tubulin-Different-Phenotype (%) [10]: 44%
Total Cell Count [10]: 137
Population Apoptotic (%) [11]: 98%
Population Fragmented Nuclei (%) [11]: 43%
Population Healthy Nuclei (%) [11]: 18%
Population Hoechst High Intensity Objects (%) [11]: 15%
Population Membrane Permeable-Phenotype (%) [11]: 77%
Population Mitochondria Different-Phenotype (%) [11]: 33%
Population Mitotic Cells (%) [11]: 1%
Population Normal (%) [11]: 84%
Population Pyknosed Nuclei (%) [11]: 38%
Population Tubulin-Different-Phenotype (%) [11]: 75%
Total Cell Count [11]: 232
Population Apoptotic (%) [12]: 100%
Population Fragmented Nuclei (%) [12]: 25%
Population Healthy Nuclei (%) [12]: 20%
Population Hoechst High Intensity Objects (%) [12]: 11%
Population Membrane Permeable-Phenotype (%) [12]: 85%
Population Mitochondria Different-Phenotype (%) [12]: 45%
Population Mitotic Cells (%) [12]: 0%
Population Normal (%) [12]: 88%
Population Pyknosed Nuclei (%) [12]: 54%
Population Tubulin-Different-Phenotype (%) [12]: 95%
Total Cell Count [12]: 109
